ChEMBL document CHEMBL1132616, “6-Substituted benzopyrans as potassium channel activators: synthesis, vasodilator properties, and multivariate analysis” (1999)

Columns and labels:
Rattus norvegicus [1] = species: Rattus norvegicus; assay: Relaxant potency in rat aorta.; type: functional
Procedure, shortened: (§1)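 Aortic rings (5 mm wide) were denuded of endothelium, confirmed by the absence of a dilator response to 1 mmol/L acetylcholine. Tracheal strips were cut through the ring opposite the muscle layer. Tissues were mounted in 7-mL baths for isometric force recording. Once contraction was stable, cumulative concentration–effect curves were run. Compounds came from 10^-2 M DMSO stocks diluted in water, with final bath DMSO at most 2%.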

Rattus norvegicus [2] = species: Rattus norvegicus; assay: Relaxant potency in rat trachea.; type: functional; procedure, shortened: as §1

| Compound | Log 1/C (Rattus norvegicus [1]) | Log 1/C (Rattus norvegicus [2]) |
| --- | --- | --- |
| CC1(C)C=C(n2ccccc2=O)c2cc(C(F)(F)F)ccc2O1 | 7.61 | 7.37 |
| CC1(C)C=C(n2ccccc2=O)c2cc(Br)ccc2O1 | 7.84 | 7.53 |
| CC1(C)C=C(n2ccccc2=O)c2cc(-c3ccncc3)ccc2O1 | 6.68 | 6.32 |
| CC1(C)C=C(n2ccccc2=O)c2cc(C(=N)NO)ccc2O1 | 5.99 | 5.51 |
| CC1(C)C=C(n2ccccc2=O)c2cc(C(=O)c3ccccc3C(F)(F)F)ccc2O1 | 6.76 | 5.78 |
| CC1(C)C=C(n2ccccc2=O)c2cc(C(=O)c3ccccc3F)ccc2O1 | 7.08 | 6.34 |
| CCC(=O)c1ccc2c(c1)C(n1ccccc1=O)=CC(C)(C)O2 | 6.63 | 5.85 |
| CC1(C)C=C(n2ccccc2=O)c2cc(OCC(=O)c3ccc(F)cc3)ccc2O1 | 4.63 | 4.77 |
| CC1(C)C=C(n2ccccc2=O)c2cc(OCC(=O)c3ccccc3)ccc2O1 | 5.05 | 4.69 |
| Cc1ccccc1C(=O)c1ccc2c(c1)C(n1ccccc1=O)=CC(C)(C)O2 | 6.83 | 6.25 |
| CC1(C)C=C(n2ccccc2=O)c2cc(OC(=O)Nc3ccccc3F)ccc2O1 | 5.38 | 4.22 |
| CC1(C)C=C(n2ccccc2=O)c2cc(C(=O)c3c(F)cccc3F)ccc2O1 | 6.97 | 5.99 |
| CC1(C)C=C(n2ccccc2=O)c2cc(O)ccc2O1 | 5.44 | 5.31 |
| COc1ccc(C(=O)c2ccc3c(c2)C(n2ccccc2=O)=CC(C)(C)O3)cc1 | 6.15 | 5.72 |
| COc1ccc2c(c1)C(n1ccccc1=O)=CC(C)(C)O2 | 6.55 | 5.99 |
| CC1(C)C=C(n2ccccc2=O)c2cc(OC(=O)Nc3ccccc3C(F)(F)F)ccc2O1 | 5.58 | 5.19 |
| CC1(C)C=C(n2ccccc2=O)c2cc(C(=O)c3ccc(O)cc3)ccc2O1 | 6.65 | 5.87 |

| Compound | Log 1/C (Rattus norvegicus [1]) | Log 1/C (Rattus norvegicus [2]) |
| --- | --- | --- |
| CC1(C)C=C(n2ccccc2=O)c2cc(OC(=O)Nc3ccccc3)ccc2O1 | 5.3 | 4.89 |
| CC1(C)C=C(n2ccccc2=O)c2cc(C(=O)c3cccs3)ccc2O1 | 6.4 | 5.84 |
| CC1(C)C=C(n2ccccc2=O)c2cc(C(=O)c3ccccc3)ccc2O1 | 6.61 | 6.21 |
| CC1(C)C=C(n2ccccc2=O)c2cc(C(=O)c3ccco3)ccc2O1 | 6.49 | 5.92 |
| CC1(C)C=C(n2ccccc2=O)c2cc(C(=O)c3ccccc3[N+](=O)[O-])ccc2O1 | 6.17 | 5.64 |
| CC1(C)C=C(n2ccccc2=O)c2cc(C(=N)S)ccc2O1 | 6.21 | 5.96 |
| CC(=O)c1ccc2c(c1)C(n1ccccc1=O)=CC(C)(C)O2 | 7.37 | 6.65 |
| Cc1ccc(C)n1-c1ccc2c(c1)C(n1ccccc1=O)=CC(C)(C)O2 | 7.27 | 6.78 |
| CC1(C)C=C(n2ccccc2=O)c2cc(C(=O)c3ccc([N+](=O)[O-])cc3)ccc2O1 | 6.2 | 6.09 |
| CC1(C)C=C(n2ccccc2=O)c2ccccc2O1 | 5.43 | 5.05 |
| CC(=O)Oc1ccc2c(c1)C(n1ccccc1=O)=CC(C)(C)O2 | 5.6 | 4.97 |
| CC1(C)C=C(n2ccccc2=O)c2cc(OS(=O)(=O)F)ccc2O1 | 7.95 | 7.22 |
| CC1(C)C=C(n2ccccc2=O)c2cc(C=O)ccc2O1 | 6.91 | 6.14 |
| CC1(C)C=C(n2ccccc2=O)c2cc(OC(=O)Nc3ccc(F)cc3)ccc2O1 | 5.3 | 4.37 |
| CC1(C)C=C(n2ccccc2=O)c2cc(C=C(C#N)C#N)ccc2O1 | 6.95 | 6.3 |
| CC1(C)C=C(n2ccccc2=O)c2cc(OC(=O)Nc3ccc(C(F)(F)F)cc3)ccc2O1 | 5.1 | 4.54 |
| CC1(C)C=C(n2ccccc2=O)c2cc(C#N)ccc2O1 [BIMAKALIM] | 7.67 | 7.1 |
